# Sampled rows, rich in hits. Any-hit rate of the full collection: about 2.3%.
# TRPC4 PAM: allosteric potentiators of mouse TRPC4 channel | 310,000 tested, 0.42% active | HEK293 TRPC4beta/mu-opioid, DAMGO EC20, Fluo-4 Ca2+ flux; active compounds read high | B-score at 10 µM | AID 2227;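 active means B-score of calcium response area above 5 SD of library B-scores, with initial fluorescence ratio within 5 SD of library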;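 further: B-score of integrated fluorescence ratio over time as area under calcium response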
# TRPC4 block: blocks the mouse TRPC4 cation channel | Q9QUQ5 | HEK293 TRPC4beta/mu-opioid, DAMGO-evoked Fluo4 calcium flux; active compounds read low | B-score at 10 µM | 300,000 tested, 0.39% active | AID 2247;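 active means B-score over 3 SD under the library average, no early fluorescence shift, positive overall ratio signal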
#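 Assay system: TRPC4beta/mu-opioid receptor HEK293 cell line; compound dosing: single concentration per test compound; detection: Fluo4 Ca2+ flux fluorescence; evaluation: per-well B score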
# TRPC6 inhibitor: blocks the mouse TRPC6 cation channel; HEK293-TRPC6, membrane potential dye, ACh-evoked depolarization; active compounds read low; B-score at 10 µM; Q61143; 310,000 tested, 1.1% active;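 active means B-score under library mean minus 3 SD, initial fluorescence not abnormally high, positive integrated signal ratio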;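 further: B-score derived from integrated fluorescence ratio over the kinetic read; more negative B-score means stronger inhibition of depolarization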
# Target sequence (Q61143 whole entry, looked up): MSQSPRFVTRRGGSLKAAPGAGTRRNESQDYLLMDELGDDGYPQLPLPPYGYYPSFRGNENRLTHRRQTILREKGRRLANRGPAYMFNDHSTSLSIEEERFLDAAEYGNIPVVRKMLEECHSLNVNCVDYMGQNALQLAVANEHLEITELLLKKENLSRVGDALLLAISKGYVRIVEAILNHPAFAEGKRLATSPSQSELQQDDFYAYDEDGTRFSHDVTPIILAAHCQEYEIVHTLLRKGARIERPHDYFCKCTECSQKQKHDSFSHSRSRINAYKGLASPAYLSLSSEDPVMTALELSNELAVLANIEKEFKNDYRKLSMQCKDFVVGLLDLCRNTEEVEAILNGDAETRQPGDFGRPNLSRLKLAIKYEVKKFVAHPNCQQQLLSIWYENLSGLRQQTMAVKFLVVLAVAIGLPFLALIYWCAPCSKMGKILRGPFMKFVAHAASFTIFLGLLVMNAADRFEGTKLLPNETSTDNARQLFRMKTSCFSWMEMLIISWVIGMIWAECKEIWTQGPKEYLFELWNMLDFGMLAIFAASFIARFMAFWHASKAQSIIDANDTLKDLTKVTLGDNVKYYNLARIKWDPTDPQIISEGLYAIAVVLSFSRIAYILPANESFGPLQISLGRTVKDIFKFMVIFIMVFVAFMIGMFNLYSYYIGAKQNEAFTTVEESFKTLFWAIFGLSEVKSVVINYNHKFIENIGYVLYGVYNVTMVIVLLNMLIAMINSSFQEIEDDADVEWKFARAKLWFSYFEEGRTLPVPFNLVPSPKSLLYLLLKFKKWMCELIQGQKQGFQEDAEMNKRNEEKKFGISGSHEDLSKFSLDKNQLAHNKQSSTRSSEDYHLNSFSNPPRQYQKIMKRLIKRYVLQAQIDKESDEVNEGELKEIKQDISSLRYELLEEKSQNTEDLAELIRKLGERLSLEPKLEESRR
# TRPC4 agonist: TRPC4 (mouse) channel activation; 310,000 tested, 0.49% active; Q9QUQ5; AID 2237; B-score at 10 µM; HEK293 TRPC4beta/mu-opioid, Fluo4 calcium fluorescence; active compounds read high;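 active means B-score above 5 SD of library B-scores, and initial fluorescence ratio not above library mean plus 5 SD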;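 further: positive B-score marks a calcium rise read as TRPC4 activation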
#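 Technique: kinetic Fluo4 calcium fluorescence; Test system: TRPC4beta and mu-opioid receptor HEK293 stable cells; Measure: B-scored integrated calcium fluorescence ratio; Benchmarks: low control buffer alone, high control maximal DAMGO; Schedule: 45 min room-temperature Fluo4 loading, 110 s read.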
# TRPC6 activator: activates the mouse TRPC6 cation channel; Q61143; HEK293-TRPC6 membrane potential dye fluorescence; active compounds read high; B-score at 10 µM; 310,000 tested, 0.13% active; AID 2550;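 active means B-score of the integrated fluorescence ratio above library mean plus 3 SD, and starting fluorescence ratio within library mean plus 5 SD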;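 further: higher score means more depolarization so channel activation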
# TRPC4 spec 2: second selectivity test of TRPC6 inhibitors: effect on mouse TRPC4; shares compounds with TRPC6 inhibitor; HEK293 TRPC4/MOR, membrane potential dye fluorescence; channel activated by saturating DAMGO dose; inhibition, % at 10 µM; 920 tested, 42% active;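 active means compounds whose fluorescence signal differed from control wells by over 3 SD, either direction, in both duplicate plates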
# TRPC4 spec: tests whether TRPC6 inhibitors also affect mouse TRPC4; shares compounds with TRPC6 inhibitor; HEK293 TRPC4/mu-opioid, membrane potential fluorescence; activity change, negative = inhibition, % at 10 µM; 920 tested, 61% active;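 active means rise or fall in signal beyond 3 SD of buffer-only wells in both replicate plates, either sign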;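 further: integrated kinetic ratio of fluorescence range over baseline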
# HEK293 MPD ctr 2-1: second counter-screen for TRPC6 inhibitors: parental HEK293 cells | signal change vs control, % at 10 µM | 920 tested, 31% active | shares compounds with TRPC6 inhibitor | AID 2779 | parental HEK293 membrane potential dye fluorescence; maximal acetylcholine challenge after compound addition;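 active means membrane potential signal moving either way by over 3 SD of the maximum-effect control, in both duplicate plates, meaning non-specific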
# HEK293 MPD ctr-1: checks TRPC6 inhibitor effects in parental HEK293 cells; shares compounds with TRPC6 inhibitor; parental HEK293 membrane potential dye fluorescence; membrane potential signal change, % at 10 µM; 920 tested, 60% active; AID 2780;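 active means membrane potential signal shifting up or down by more than 3 SD of buffer-only wells, on both duplicate plates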
# HEK293 MPD ctr-2: counter-screen for TRPC6 modulators: effect in parental HEK293 cells. shares compounds with TRPC6 inhibitor. membrane potential dye fluorescence. membrane potential signal change, % at 10 µM. 2,400 tested, 51% active;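 active means membrane potential signal moves up or down beyond 5 SD from buffer-only wells, on both duplicate plates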
# HEK293 MPD ctr 2-2: second check of TRPC6 modulator effects in parental HEK293 cells; shares compounds with TRPC6 inhibitor; membrane potential dye fluorescence; after compound, maximal acetylcholine stimulation; 2,400 tested, 14% active; inhibition, % at 10 µM;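 active means membrane potential signal drops by more than 5 SD from the mean control signal, in both duplicate plates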;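 further: plate controls were acetylcholine ECmax control wells for no effect and buffer only wells for full effect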
# TRPC4 ctr mod: mouse TRPC4 off-target activity of TRPC6 modulators; shares compounds with TRPC6 inhibitor; HEK293 TRPC4/mu-opioid, membrane potential fluorescence; percent change from control (negative = decrease, positive = increase), % at 10 µM; 2,400 tested, 69% active; AID 488927;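 active means membrane potential signal moved up or down beyond 5 SD of buffer control wells, in both duplicate plates, actives on both sides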;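 further: plate controls were assay buffer wells for no effect and DAMGO maximal-effect wells for full effect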
# TRPC4/MOR inh 2: mouse TRPC4 off-target activity of TRPC6 modulators, second screen; shares compounds with TRPC6 inhibitor; HEK293 TRPC4/mu-opioid, membrane potential dye fluorescence; stimulated with maximal-effect DAMGO; inhibition, % at 10 µM; 2,400 tested, 55% active;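 active means drop in membrane potential signal beyond 5 SD of the control wells in both duplicate plates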;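 further: TRPC4 counter screen for TRPC6 hits run under conditions tuned for TRPC6 not TRPC4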
# TRPC6 inh conf: confirmation of mouse TRPC6 inhibitors; shares compounds with TRPC6 inhibitor; HEK293-TRPC6, membrane potential dye, ACh-evoked depolarization; inhibition, % at 10 µM; 3,300 tested, 43% active; AID 488960;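 active means fluorescence ratio falls more than 5 SD below the full-stimulation control mean, in both duplicate runs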;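 further: integrated fluorescence ratio of peak minus minimum over baseline after agonist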
# TRPC6 act conf: mouse TRPC6 activator confirmation | HEK293-TRPC6 membrane potential dye fluorescence, FDSS | shares compounds with TRPC6 inhibitor | activation, % at 10 µM | 2,800 tested, 11% active;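 active means ratio signal rise beyond 5 SD above unstimulated control wells' mean, seen in both duplicate runs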;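 further: plate controls were buffer EC0 wells for no effect and acetylcholine ECmax response for full effect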
# An asterisk follows results filed as active; i = inactive; · = no result given; + = active, no number.
SMILES,TRPC4 PAM,TRPC4 block,TRPC6 inhibitor,TRPC4 agonist,TRPC6 activator,HEK293 MPD ctr-2,HEK293 MPD ctr 2-2,TRPC4 ctr mod,TRPC4/MOR inh 2,TRPC6 inh conf,TRPC6 act conf,others
CC(=O)Nc1ccc(CN2CCN(C3CCCC3)C(CCO)C2)cc1 (stereo not given),i,i,-6.89*,i,i,·,·,·,·,i,i,TRPC4 spec 2=i;TRPC4 spec=i;HEK293 MPD ctr 2-1=i;HEK293 MPD ctr-1=i
Cc1c(C)n(CCCN(C)C)c2ncnc(Nc3ccc(F)cc3)c12,i,i,-6.32*,i,i,-144.0%*,i,-30.0%*,37.5%*,40.0%*,i,
CN(C)S(=O)(=O)c1cccc(COC(=O)c2ccc3c(c2)OCO3)c1,i,i,i,i,i,·,·,·,·,·,·,
Cc1ccc(N=Cc2c(O)n(C)c(=O)n(C)c2=O)nc1,i,i,-5.62*,i,i,i,i,-15.0%*,i,i,i,
CCN(CC)CCCN(C(=O)c1ccc(OC)cc1)c1nc(-c2ccc(OC)cc2)cs1,i,i,-9.11*,i,i,·,·,·,·,77.3%*,i,TRPC4 spec 2=23.5%*;TRPC4 spec=-17.6%*;HEK293 MPD ctr 2-1=i;HEK293 MPD ctr-1=i
Cc1ccc(S(=O)(=O)NC(C)(C)C)cc1C(=O)OC(C)C(=O)NC1CC1 (stereo not given),i,i,i,i,i,·,·,·,·,·,·,
CCN(CCNC(=O)C1CCN(Cc2nc(-c3cccc(Cl)c3)oc2C)CC1)c1ccccc1,i,i,i,i,i,·,·,·,·,·,·,
CCOC(=O)C(=NC1CCS(=O)(=O)C1)NNc1cc(Cl)ccc1Cl (stereo not given),i,i,i,i,i,·,·,·,·,·,·,
CC(=O)[C@@]1(O)C(C)CC2C3C=C(C)C4=Cc5c(cnn5-c5ccccc5)C[C@]4(C)C3C(O)C[C@@]21C (stereo not given in full),i,i,-6.44*,i,i,i,i,i,i,i,·,
Cc1nc(CN2CCN(Cc3nc(C(c4ccccc4)c4ccccc4)no3)CC2)cs1,i,i,-6.36*,i,i,101.0%*,i,10.5%*,i,48.5%*,·,
Cc1cccc(OCC(O)Cn2c(=N)n(CCN3CCCCC3)c3ccccc32)c1 (stereo not given),i,i,i,i,i,·,·,·,·,·,·,
Cn1cccc1C(=O)NC(=O)COC(=O)c1cc(S(=O)(=O)N2CCCCC2)ccc1Cl,i,i,i,i,i,·,·,·,·,·,·,
Cc1ccc2cc3cc(C(=O)NCCCN4CCCC4=O)oc3nc2c1,i,i,i,i,i,·,·,·,·,·,·,
Cc1ccc(C(=O)OCCc2sc[n+](Cc3ccccc3)c2C)cc1,i,i,-9.43*,i,i,·,·,·,·,79.8%*,i,TRPC4 spec 2=i;TRPC4 spec=-11.6%*;HEK293 MPD ctr 2-1=31.0%*;HEK293 MPD ctr-1=-170.0%*
Cc1onc(-c2ccccc2)c1C(=O)N/N=C/c1ccc([N+](=O)[O-])s1,i,i,-8.16*,i,i,·,·,·,·,i,i,TRPC4 spec 2=i;TRPC4 spec=i;HEK293 MPD ctr 2-1=i;HEK293 MPD ctr-1=i
O=c1c(O)c(-c2cccs2)oc2ccc(Cl)cc12,i,i,i,i,76.3*,+,i,326.5%*,82.5%*,i,334.0%*,
C=CCn1c(O)c(C2=c3ccccc3=NC2=O)sc1=Nc1ccc(O)cc1,i,i,-8.02*,i,i,·,·,·,·,54.9%*,i,TRPC4 spec 2=i;TRPC4 spec=-15.0%*;HEK293 MPD ctr 2-1=i;HEK293 MPD ctr-1=-137.5%*
CNS(=O)(=O)c1cccc(C(=O)OCc2cc(=O)oc3c(C)c(O)ccc23)c1,i,i,-6.26*,i,i,i,i,i,54.0%*,i,i,
CCc1cccc(NS(=O)(=O)c2ccc3c(c2)NC(=O)CC(=O)N3)c1,i,i,i,i,i,·,·,·,·,·,·,
CCN1C(=O)/C(=C/N2CCc3ccccc32)SC1=S,i,i,i,i,i,·,·,·,·,·,·,
COc1ccc(-c2nc3n(c2C)CCC3)cc1,i,i,-5.78*,i,i,-266.5%*,i,-35.5%*,43.5%*,i,i,
Oc1c(C2=NCCNC(C(F)(F)F)=C2)ccc2ccccc12,i,i,-5.03*,i,i,-96.0%*,i,-21.5%*,47.0%*,i,i,
CN1CCN(c2ccc(NC(=O)c3cc4ccccc4o3)cc2)CC1,i,i,-5.17*,i,i,i,i,i,48.5%*,41.0%*,i,
COc1cc(-c2nc3ccc(C)cn3c2Nc2ccc3c(c2)OCCO3)ccc1O,i,i,-8.45*,i,i,·,·,·,·,i,i,TRPC4 spec 2=54.0%*;TRPC4 spec=-10.6%*;HEK293 MPD ctr 2-1=i;HEK293 MPD ctr-1=-322.5%*
CC(=O)c1cccc(Nc2cc(C)nc3ccccc23)c1,i,i,-5.61*,i,i,-120.0%*,i,-19.5%*,47.5%*,i,i,
CC(C)c1ccc(N(CC(=O)NC2CCCC2)C(=O)CCC(=O)Nc2ccccn2)cc1,i,i,i,i,i,·,·,·,·,·,·,

# Bioassay records: PubChem BioAssay, Johns Hopkins Ion Channel Center
